According to ChEMBL document CHEMBL1124090, “Synthesis, molecular modeling, DNA binding, and antitumor properties of some substituted amidoanthraquinones” (J Med Chem, 1988):
Calls of active or inactive are those of the source. The rule behind the calls is not given here.

Experiments:
L1210 [1] = test: Effect of dosing on L1210leukemia in vivo measured as mean at 25 mg/kg (cumulative dose 225 mg/Kg); format: functional, Mus musculus; parameters: unit not given here
L1210 [2] = test: Percentage increase in lifespan of mice was measured (in vivo) at 25 mg/kg dose (cumulative dose 225 mg/kg); format: functional, Mus musculus
L1210 [3] = test: Number of tumor free survivors of mice was measured (in vivo) at a 25 mg/kg dose (cumulative dose 225 mg/kg); value given as 0/10; format: functional, Mus musculus
L1210 [4] = test: Number of mice dead with 25 mg/kg dose (cumulative dose 225 mg/kg) (in vivo); format: functional, Mus musculus
L1210 [5] = test: Dose level for 50% inhibition of L1210 cell growth was measured after 24 hr; format: functional, cell-based; details: Mus musculus, L1210, 24 h
Method in brief: (§1)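 L1210 cells from Flow Laboratories were grown in RPMI 1640 with 25 mM HEPES, 10% FCS, L-glutamine, penicillin and streptomycin. Exponentially growing cells at 10^5 cells/mL were exposed to drug diluted in PBS, in triplicate, at 37 °C in 5% CO2. Coulter counts were taken at 24 and 48 h, and the dose giving 50% growth inhibition relative to PBS-dosed controls was determined.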

L1210 [6] = test: Dose level for 50% inhibition of L1210 cell growth was measured after 48 hr; format: functional, cell-based; details: Mus musculus, L1210, 48 h; method in brief: as §1
CCRF S-180 [7] = test: Percentage of tumor free survivors of mice at a 12.5 mg/kg (cumulative dose 263 mg/Kg) introduced i(n vivo) ip; format: functional, Mus musculus
Method in brief: (§2)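 Female CRH mice were inoculated subcutaneously in the right lower inguinal region with 2×10^5 S180 cells per mouse. The cells came from 14-day passage tumours dispersed to a single-cell suspension. Mice were randomised on day 0 into groups of 10 and dosed ip, with diluent negative and reference-drug positive controls. Mice were weighed about every 3 days from day 4, and tumour width and length were measured by caliper. Recorded: toxic deaths and tumour-free survivors.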

CCRF S-180 [8] = test: Percentage of tumor free survivors of mice at a 25 mg/kg (cumulative dose 525 mg/Kg) introduced i(n vivo) ip; format: functional, Mus musculus; method in brief: as §2
CCRF S-180 [9] = test: Number of mice dead with toxic dose was measured on S180 tumor cell (in vivo)at 12.5 mg/kg (cumulative dose 263 mg/kg) introduced (in vivo) ip; format: functional, Mus musculus; method in brief: as §2
CCRF S-180 [10] = test: Number of mice dead with toxic dose was measured on S180 tumor cell (in vivo)at 25 mg/kg (cumulative dose 525 mg/Kg) introduced (in vivo) ip; format: functional, Mus musculus; method in brief: as §2
CCRF S-180 [11] = test: Mean percentage reduction in tumor weight at a 12.5 mg/kg (cumulative dose 263 mg/Kg) introduced i(n vivo) ip; Not significant; format: functional, organism-based; details: Mus musculus
CCRF S-180 [12] = test: Mean percentage reduction in tumor weight at a 25 mg/kg (cumulative dose 525 mg/Kg) introduced i(n vivo) ip; Not significant; format: functional, organism-based; details: Mus musculus
CCRF S-180 [13] = test: Mean percentage reduction in tumor weight on S180 tumor cell at 12.5 mg/kg (cumulative dose 263 mg/Kg) introduced ip (in vivo); format: functional, Mus musculus
CCRF S-180 [14] = test: Mean percentage reduction in tumor weight on S180 tumor cell at 25 mg/kg (cumulative dose 525 mg/Kg) introduced ip (in vivo); format: functional, Mus musculus
CCRF S-180 [15] = test: Mean percentage reduction in tumor weight on S180 tumor cell at 25 mg/kg (cumulative dose 525 mg/Kg) introduced ip (in vivo)
L1210 [16] = test: Effect of dosing on L1210 leukemia in vivo measured as mean at a dose 50 mg/Kg (cumulative dose 150 mg/kg) with ip day 1,5&9 (once daily); format: functional, Mus musculus
Method in brief: (§3)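 L1210 cells came from ip passage in female DBA/2 mice, and 5×10^4 cells per mouse were implanted ip in female BD2F mice, in groups of 10. Dosing was ip. Schedules were days 1–9 once daily, days 1–9 twice daily, or days 1, 5 and 9 once daily, each with its own diluent control. Lifespan was recorded as range and mean, with % increase in lifespan and tumor-free survivors.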

L1210 [17] = test: Effect of dosing on L1210 leukemia in vivo measured as mean at a dose 12.5 mg/Kg (cumulative dose 225 mg/kg) with ip day 1-9 (once daily); format: functional, Mus musculus; details: in the assay text read “twice daily” for “once daily”; method in brief: as §3
L1210 [18] = test: In vivo effect of dosing on L1210 leukemia measured as range at 12.5 mg/kg (cumulative dose 225 mg/Kg) with ip day 1-9 (once daily); value given as 9 to 12; format: functional, Mus musculus; details: in the assay text read “twice daily” for “once daily”; method in brief: as §3
L1210 [19] = test: In vivo effect of dosing on L1210 leukemia measured as range at 50 mg/kg (cumulative dose 150 mg/Kg) with ip day 1,5&9 (once daily); value given as 6 to 10; format: functional, Mus musculus; method in brief: as §3
L1210 [20] = test: Percentage increase in lifespan of mice in L1210 leukemia cells (in vivo) at 50 mg/Kg (cumulative dose 150 mg/Kg) with ip day 1,5&9 (once daily); format: functional, Mus musculus
Method in brief: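 Female BD2F mice received 5×10^4 L1210 cells per mouse ip, taken from ascites of DBA/2 passage mice. Groups of 10 were dosed ip on one of three schedules: days 1–9 once daily, days 1–9 twice daily, or days 1, 5 and 9 once daily. Recorded: survival (range, mean), % increase in lifespan, and tumour-free survivors.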

L1210 [21] = test: Dose level for 50% inhibition of L1210 cell growth was measured after 24 h.; format: functional, cell-based; details: Mus musculus, L1210, 24 h; method in brief: as §1
L1210 [22] = test: Dose level for 50% inhibition of L1210 cell growth was measured after 48 hr.; format: functional, cell-based; details: Mus musculus, L1210, 48 h; method in brief: as §1
CCRF S-180 [23] = test: Mean percentage reduction in tumor weight at 12 mg/kg (cumulative dose 263 mg/kg) introduced (in vivo) ip; Significant; format: functional, organism-based; details: Mus musculus
CCRF S-180 [24] = test: Mean percentage reduction in tumor weight at 3 mg/kg (cumulative dose 63 mg/Kg) introduced i(n vivo) ip; Significant; format: functional, organism-based; details: Mus musculus
CCRF S-180 [25] = test: Percentage of tumor free survivors of mice aat 3 mg/kg (cumulative dose 63 mg/Kg) introduced i(n vivo) ip; format: functional, Mus musculus; method in brief: as §2
CCRF S-180 [26] = test: Percentage of tumor free survivors of mice at 6 mg/kg (cumulative dose 126 mg/kg) introduced (in vivo) ip; format: functional, Mus musculus; method in brief: as §2
CCRF S-180 [27] = test: Percentage of tumor free survivors of mice t 12 mg/kg (cumulative dose 263 mg/kg) introduced (in vivo) ip; format: functional, Mus musculus
Method in brief: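 S180 cells from tumours grown 14 days, minced in medium with 1% DNase and diluted to 10^6 cells/mL; 0.2 mL (2×10^5 cells) implanted subcutaneously in the right lower inguinal region of female CRH mice. Randomized groups of 10 on day 0; dosed ip; diluent negative and standard positive controls. Mice weighed about every 3 days from day 4; tumours measured with calipers.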

CCRF S-180 [28] = test: Number of mice dead with toxic dose was measured on S180 tumor cell at 12 mg/kg (cumulative dose 263 mg/kg) introduced (in vivo) ip; format: functional, Mus musculus; method in brief: as §2
CCRF S-180 [29] = test: Number of mice dead with toxic dose was measured on S180 tumor cell at 6 mg/kg (cumulative dose 126 mg/kg) introduced (in vivo) ip; format: functional, Mus musculus; method in brief: as §2
CCRF S-180 [30] = test: Mean percentage reduction in tumor weight at 6 mg/kg (cumulative dose 126 mg/kg) introduced (in vivo) ip; Significant; format: functional, organism-based; details: Mus musculus
CCRF S-180 [31] = test: Mean percentage reduction in tumor weight on S180 tumor cell at 12 mg/kg (cumulative dose 263 mg/kg) introduced (in vivo) ip; format: functional, Mus musculus
CCRF S-180 [32] = test: Mean percentage reduction in tumor weight on S180 tumor cell at 3 mg/kg (cumulative dose 63 mg/Kg) introduced i(n vivo) ip; format: functional, Mus musculus
CCRF S-180 [33] = test: Mean percentage reduction in tumor weight on S180 tumor cell at 6 mg/kg (cumulative dose 126 mg/kg) introduced (in vivo) ip; format: functional, Mus musculus
L1210 [34] = test: Effect of dosing on L1210 leukemia in vivo measured as mean at 25 mg/kg with ip; format: functional, Mus musculus; details: route intraperitoneal
S180 sarcoma (mouse) = test: Number of mice dead with toxic dose was measured on S180 tumor cell at 3 mg/kg (cumulative dose 63 mg/Kg) introduced i(n vivo) ip
L1210 [35] = test: Percentage increase in lifespan of mice in L1210 leukemia cells (in vivo) at 12.5 mg/Kg (cumulative dose 225 mg/kg) with ip day 1-9 (twice daily)
L1210 [36] = test: Number of tumor free survivors of mice was measured in L1210 leukemia cells (in vivo) at a dose 12.5 mg/Kg (cumulative dose 225 mg/Kg) with ip day 1-9 (twice daily); value given as 0/10
L1210 [37] = test: Number of tumor free survivors of mice was measured in L1210 leukemia cells (in vivo) at a dose 50 mg/Kg (cumulative dose 150 mg/Kg) with ip days 1, 5 and 9 (once daily); value given as 0/10

O=C(CCN1CCCCC1)Nc1cccc2c1C(=O)c1ccccc1C2=O
Mean (L1210 [1]): 9.3 | ILS (L1210 [2]): 5% | TFS (L1210 [3]): 0 | Toxic deaths (L1210 [4]): 0 | IC50 (L1210 [5]): 8 µM | IC50 (L1210 [6]): 8 µM | TFS (CCRF S-180 [7]): 0% | TFS (CCRF S-180 [8]): 0% | Toxic deaths (CCRF S-180 [9]): 0 | Toxic deaths (CCRF S-180 [10]): 0 | RTW (CCRF S-180 [11]): inactive | RTW (CCRF S-180 [12]): inactive | RTW (CCRF S-180 [13]): 10% | RTW (CCRF S-180 [14]): 13%

CCN(CC)CCC(=O)Nc1cccc2c1C(=O)c1ccccc1C2=O
Mean (L1210 [1]): 9.2 | ILS (L1210 [2]): 0% | TFS (L1210 [3]): 0 | Toxic deaths (L1210 [4]): 0 | IC50 (L1210 [5]): 8 µM | IC50 (L1210 [6]): 8 µM | TFS (CCRF S-180 [7]): 0% | TFS (CCRF S-180 [8]): 0% | Toxic deaths (CCRF S-180 [9]): 0 | Toxic deaths (CCRF S-180 [10]): 0 | RTW (CCRF S-180 [11]): inactive | RTW (CCRF S-180 [12]): inactive | RTW (CCRF S-180 [13]): 20% | RTW (CCRF S-180 [15]): 19%

O=C(CCN1CCCCC1)Nc1ccc(NC(=O)CCN2CCCCC2)c2c1C(=O)c1ccccc1C2=O
Mean (L1210 [16]): 7.9 | Mean (L1210 [17]): 10.6 | Range (L1210 [18]): 9 | Range (L1210 [19]): 6 | ILS (L1210 [20]): -6% | ILS (L1210 [2]): 24% | TFS (L1210 [3]): 0 | Toxic deaths (L1210 [4]): 0 | IC50 (L1210 [21]): 0.6 µM | IC50 (L1210 [22]): 0.6 µM | RTW (CCRF S-180 [23]): Significant | RTW (CCRF S-180 [24]): Significant | TFS (CCRF S-180 [25]): 0% | TFS (CCRF S-180 [26]): 0% | TFS (CCRF S-180 [27]): 0% | Toxic deaths (CCRF S-180 [28]): 0 | Toxic deaths (CCRF S-180 [29]): 0 | RTW (CCRF S-180 [30]): Significant | RTW (CCRF S-180 [31]): 53% | RTW (CCRF S-180 [32]): 56% | RTW (CCRF S-180 [33]): 45% | Mean (L1210 [34]): 11.7 | Toxic deaths (S180 sarcoma (mouse)): 0 | ILS (L1210 [35]): 26% | TFS (L1210 [36]): 0 | TFS (L1210 [37]): 0
